Test results published in ChEMBL document CHEMBL2016555, “4-Methoxy-N-[2-(trifluoromethyl)biphenyl-4-ylcarbamoyl]nicotinamide: A Potent and Selective Agonist of S1P1” (ACS Med Chem Lett, 2011).
≈ marks a conversion by molar mass, not a printed value.

Tests used:
[1] = Solubility of the compound in simulated intestinal fluid; format: physicochemical
[2] = target: T1, Sphingosine 1-phosphate receptor 1 (Homo sapiens, UniProt P21453); experiment: Agonist activity at human S1P1 expressed in U2OS cells coexpressing eGFP assessed as receptor internalization after 1 hr by microscopic analysis relative to 1-(4-(6-benzylbenzofuran-2-yl)-3-fluorobenzyl)azetidine-3-carboxylic acid; format: functional, cell-based
T1 sequence (P21453 whole entry, the tested form may be a part): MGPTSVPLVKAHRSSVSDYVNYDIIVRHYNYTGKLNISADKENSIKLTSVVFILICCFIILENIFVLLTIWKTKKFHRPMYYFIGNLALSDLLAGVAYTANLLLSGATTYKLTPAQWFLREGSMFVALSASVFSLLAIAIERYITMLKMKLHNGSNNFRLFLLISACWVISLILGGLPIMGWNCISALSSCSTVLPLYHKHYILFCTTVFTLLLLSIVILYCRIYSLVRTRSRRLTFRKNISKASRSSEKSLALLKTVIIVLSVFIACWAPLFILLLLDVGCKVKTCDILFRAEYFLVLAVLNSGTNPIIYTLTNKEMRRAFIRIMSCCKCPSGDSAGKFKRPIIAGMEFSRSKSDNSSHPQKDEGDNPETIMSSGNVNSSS
Procedure, shortened: (§1)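 Human S1P1–eGFP fusion protein expressed in U2OS cells; agonism read as receptor internalization; EC50 derived, efficacy expressed relative to 1-(4-(6-benzylbenzofuran-2-yl)-3-fluorobenzyl)azetidine-3-carboxylic acid at 1.0 μM.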

[3] = Efflux ratio of apparent permeability across pig LLC-PK1 cells; format: ADME, cell-based, Sus scrofa
Procedure, shortened: (§2)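 Permeability across porcine proximal tubule LLC-PK1 cell monolayers; apparent permeability (Papp) and efflux ratio determined.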

[4] = Apparent permeability across pig LLC-PK1 cells; format: ADME, cell-based, Sus scrofa; procedure, shortened: as §2
[5] = Solubility of the compound in 0.01 M aqueous HCl; format: physicochemical
[6] = target: T1, Sphingosine 1-phosphate receptor 1; experiment: Agonist activity at human S1P1 expressed in U2OS cells coexpressing eGFP assessed as receptor internalization after 1 hr by microscopic analysis; format: functional, cell-based; procedure, shortened: as §1
[7] = tested on: Rattus norvegicus; experiment: Immunosuppressive activity in Lewis rat assessed as change in peripheral lymphocyte count at 1 mg/kg, po after 24 hrs relative to vehicle treated control; format: functional
Procedure, shortened: (§3)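 Female Lewis rats (N = 5/group) given one oral dose of 1 mg/kg (20% captisol, 1% HPMC, 1% pluronic F68, pH 2.1 with MSA); blood lymphocyte count and total plasma compound measured at 24 h; POC vs vehicle, ANOVA/Dunnett's test.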

[8] = tested on: Plasma; experiment: Plasma concentration in Lewis rat at 1 mg/kg, po at 24 hrs; format: ADME, organism-based; design: dose 1 mg/kg, route oral; conditions: in vivo, 24 h, BLD = below limit of detection; procedure, shortened: as §3
[9] = Intrinsic clearance in rat liver microsomes after 30 mins; format: ADME, Microsome; conditions: read-out: CLH
[10] = Solubility of the compound in phosphate buffer saline at pH 7.4; format: physicochemical; conditions: phosphate buffered saline
[11] = target: Sphingosine 1-phosphate receptor 3 (Homo sapiens, UniProt Q99500); experiment: Agonist activity at human S1P3 expressed in CHO-K1 cells coexpressing Gq/i5 assessed as intracellular calcium release by fluorimetry; format: functional, cell-based
Sphingosine 1-phosphate receptor 3, sequence (Q99500 whole entry): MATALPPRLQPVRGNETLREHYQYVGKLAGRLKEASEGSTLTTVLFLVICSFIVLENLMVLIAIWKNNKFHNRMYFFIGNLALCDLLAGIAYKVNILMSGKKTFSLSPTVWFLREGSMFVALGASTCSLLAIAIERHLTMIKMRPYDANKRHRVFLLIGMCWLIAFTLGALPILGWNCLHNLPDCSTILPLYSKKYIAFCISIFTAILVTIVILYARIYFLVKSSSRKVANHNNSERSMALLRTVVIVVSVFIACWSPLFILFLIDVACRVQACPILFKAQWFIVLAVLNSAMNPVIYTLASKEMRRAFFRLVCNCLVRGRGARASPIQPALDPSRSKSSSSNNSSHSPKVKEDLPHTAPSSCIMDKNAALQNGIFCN
Procedure, shortened: (§4)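 CHO-K1 cells expressing the human S1P receptor subtype plus chimeric Gq/i5; Ca2+ mobilization measured; efficacy relative to S1P at 0.20 μM; compounds not reaching >10% of control activity reported as > highest concentration tested.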

[12] = Bioavailability in Sprague-Dawley rat at 3 mg/kg, po and 1 mg/kg, iv; format: ADME, organism-based; conditions: in vivo
[13] = Plasma concentration in Lewis rat at 0.3 mg/kg, po at 24 hrs; format: ADME, organism-based; design: dose 0.3 mg/kg, route oral
Procedure, shortened: (§5)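 Female Lewis rats dosed orally once at 0.30, 1.0 or 3.0 mg/kg (N = 5; 3.0 mg/kg group N = 3) in 20% HPBCD, 1% HPMC, 1% pluronic F68, pH 2.1 with MSA; blood lymphocytes and plasma concentration at 24 h; ANOVA/Dunnett's vs vehicle.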

[14] = tested on: Rattus norvegicus; experiment: Toxicity in Sprague-Dawley rat assessed as increase in bilirubin level at 200 mg/kg, po administered qd for 4 days; format: organism-based; design: dose 200 mg/kg, route oral; conditions: in vivo, 96 h
Procedure, shortened: (§6)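 Male Sprague-Dawley rats, N = 3/group, dosed orally once daily for 4 days at 50 or 200 mg/kg. Endpoints were mortality, clinical signs, body weight, and clinical chemistry including total bilirubin and cholesterol.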

[15] = target: T2, Sphingosine 1-phosphate receptor 5 (Homo sapiens, UniProt Q9H228); experiment: Agonist activity at human S1P5 expressed in CHO-K1 cells coexpressing Gq/i5 assessed as calcium mobilization-induced bioluminescence change measured for 90 secs by fluorimetry relative to S1P; format: functional, cell-based; procedure, shortened: as §4
T2 sequence (Q9H228 whole entry): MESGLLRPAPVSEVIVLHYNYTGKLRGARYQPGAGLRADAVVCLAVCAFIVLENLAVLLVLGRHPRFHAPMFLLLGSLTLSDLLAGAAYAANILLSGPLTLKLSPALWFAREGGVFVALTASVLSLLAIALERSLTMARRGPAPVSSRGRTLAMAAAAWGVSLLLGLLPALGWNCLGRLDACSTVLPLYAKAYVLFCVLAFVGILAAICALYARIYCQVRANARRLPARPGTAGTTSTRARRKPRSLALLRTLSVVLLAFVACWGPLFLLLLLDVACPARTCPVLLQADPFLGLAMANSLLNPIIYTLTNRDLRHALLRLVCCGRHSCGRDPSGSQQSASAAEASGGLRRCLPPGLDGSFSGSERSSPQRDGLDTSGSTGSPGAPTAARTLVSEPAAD

[16] = target: Cytochrome P450 2D6 (Homo sapiens, UniProt P10635); experiment: Inhibition of human CYP2D6; format: ADME
Cytochrome P450 2D6, sequence (P10635 whole entry): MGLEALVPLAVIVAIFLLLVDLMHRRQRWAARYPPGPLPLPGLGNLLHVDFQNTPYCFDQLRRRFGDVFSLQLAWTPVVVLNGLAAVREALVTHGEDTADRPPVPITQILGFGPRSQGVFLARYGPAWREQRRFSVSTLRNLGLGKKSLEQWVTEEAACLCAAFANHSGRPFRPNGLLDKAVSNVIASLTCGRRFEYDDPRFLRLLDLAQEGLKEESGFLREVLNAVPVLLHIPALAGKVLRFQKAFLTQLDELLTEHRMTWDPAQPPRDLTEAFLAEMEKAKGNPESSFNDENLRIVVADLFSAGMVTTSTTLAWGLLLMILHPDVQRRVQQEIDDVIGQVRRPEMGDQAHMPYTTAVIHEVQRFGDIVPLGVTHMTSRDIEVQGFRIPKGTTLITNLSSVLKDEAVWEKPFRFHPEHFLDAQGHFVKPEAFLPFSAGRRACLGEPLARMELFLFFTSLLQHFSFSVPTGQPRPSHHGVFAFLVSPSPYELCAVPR

[17] = Plasma protein binding in Sprague-Dawley rat in vitro by ultracentrifugation; conditions: read-out: PPB (converted)
[18] = AUC (0 to 48 hrs) in Sprague-Dawley rat at 1 mg/kg, iv; format: ADME, organism-based; design: time < 48 hr, dose 1 mg/kg, route intravenous; conditions: plasma
[19] = AUC (0 to 48 hrs) in Sprague-Dawley rat at 3 mg/kg, po; format: ADME, organism-based; design: time < 48 hr, dose 3 mg/kg, route oral; conditions: plasma
[20] = tested on: Rattus norvegicus; experiment: Immunosuppressive activity in po dosed Lewis rat assessed as change in peripheral lymphocyte count after 24 hrs relative to vehicle treated control; format: functional, organism-based; procedure, shortened: as §5
[21] = Plasma concentration in Lewis rat at 3 mg/kg, po at 24 hrs; format: ADME, organism-based; design: dose 3 mg/kg, route oral; procedure, shortened: as §5
[22] = Half life in Sprague-Dawley rat at 1 mg/kg, iv; format: ADME, organism-based; design: dose 1 mg/kg, route intravenous; conditions: in vivo
[23] = tested on: Rattus norvegicus; experiment: Immunosuppressive activity in po dosed Lewis rat assessed as change in peripheral lymphocyte count at 3 mg/kg, po after 24 hrs relative to vehicle treated control; format: functional; procedure, shortened: as §5
[24] = target: T2, Sphingosine 1-phosphate receptor 5; experiment: Agonist activity at human S1P5 expressed in CHO-K1 cells coexpressing Gq/i5 assessed as calcium mobilization-induced bioluminescence change measured for 90 secs by fluorimetry; format: functional, cell-based; procedure, shortened: as §4
[25] = tested on: Rattus norvegicus; experiment: Toxicity in Sprague-Dawley rat assessed as weight loss at 50 mg/kg, po administered qd for 4 days; format: organism-based; design: dose 50 mg/kg, route oral; conditions: in vivo, 96 h; procedure, shortened: as §6
[26] = tested on: Rattus norvegicus; experiment: Toxicity in Sprague-Dawley rat assessed as increase in bilirubin level at 50 mg/kg, po administered qd for 4 days; format: organism-based; design: dose 50 mg/kg, route oral; conditions: in vivo, 96 h; procedure, shortened: as §6
[27] = tested on: Rattus norvegicus; experiment: Toxicity in Sprague-Dawley rat assessed as clinical signs at 50 mg/kg, po administered qd for 4 days; format: organism-based; design: dose 50 mg/kg, route oral; conditions: in vivo, 96 h; procedure, shortened: as §6
[28] = target: T3, PXR (NR1I2) (Homo sapiens, UniProt O75469); experiment: Induction of human PXR at 10 uM relative to control; conditions: read-out: Activity
T3 sequence (O75469 whole entry): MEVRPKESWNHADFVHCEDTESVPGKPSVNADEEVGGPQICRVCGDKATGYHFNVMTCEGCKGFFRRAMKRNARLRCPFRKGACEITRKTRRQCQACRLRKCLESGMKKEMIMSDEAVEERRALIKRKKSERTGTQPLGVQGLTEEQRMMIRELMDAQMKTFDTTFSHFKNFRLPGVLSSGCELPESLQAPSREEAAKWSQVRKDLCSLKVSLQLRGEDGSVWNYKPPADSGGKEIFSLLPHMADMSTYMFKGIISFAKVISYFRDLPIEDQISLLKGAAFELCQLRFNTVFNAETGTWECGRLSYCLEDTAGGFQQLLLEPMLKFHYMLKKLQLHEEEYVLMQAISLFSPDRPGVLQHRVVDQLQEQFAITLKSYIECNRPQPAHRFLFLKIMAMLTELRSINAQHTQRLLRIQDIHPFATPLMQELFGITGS

[29] = target: Sphingosine 1-phosphate receptor 2 (Homo sapiens, UniProt O95136); experiment: Agonist activity at human S1P2 expressed in CHO-K1 cells coexpressing Gq/i5 assessed as intracellular calcium release by fluorimetry; format: functional, cell-based; procedure, shortened: as §4
Sphingosine 1-phosphate receptor 2, sequence (O95136 whole entry): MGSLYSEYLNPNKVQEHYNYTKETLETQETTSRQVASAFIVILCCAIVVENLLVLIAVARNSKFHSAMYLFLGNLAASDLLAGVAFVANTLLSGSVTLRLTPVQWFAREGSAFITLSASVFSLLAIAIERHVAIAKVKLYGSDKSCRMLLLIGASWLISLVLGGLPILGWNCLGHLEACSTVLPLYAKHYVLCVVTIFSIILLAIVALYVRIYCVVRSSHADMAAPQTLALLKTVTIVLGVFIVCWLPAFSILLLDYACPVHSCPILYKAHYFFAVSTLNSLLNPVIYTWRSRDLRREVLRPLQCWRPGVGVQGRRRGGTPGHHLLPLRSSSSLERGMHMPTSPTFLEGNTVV

[30] = tested on: Rattus norvegicus; experiment: Toxicity in Sprague-Dawley rat assessed as weight loss at 200 mg/kg, po administered qd for 4 days; format: organism-based; design: dose 200 mg/kg, route oral; conditions: in vivo, 96 h; procedure, shortened: as §6
[31] = tested on: Rattus norvegicus; experiment: Toxicity in Sprague-Dawley rat assessed as increase in cholesterol level at 200 mg/kg, po administered qd for 4 days; format: organism-based; design: dose 200 mg/kg, route oral; conditions: in vivo, 96 h; procedure, shortened: as §6
[32] = tested on: Rattus norvegicus; experiment: Toxicity in Sprague-Dawley rat assessed as adverse clinical signs at 200 mg/kg, po administered qd for 4 days; format: organism-based; design: dose 200 mg/kg, route oral; conditions: in vivo, 96 h; procedure, shortened: as §6
[33] = target: Voltage-gated inwardly rectifying potassium channel KCNH2 (Homo sapiens, UniProt Q12809); experiment: Inhibition of human ERG
Voltage-gated inwardly rectifying potassium channel KCNH2, sequence (Q12809 whole entry): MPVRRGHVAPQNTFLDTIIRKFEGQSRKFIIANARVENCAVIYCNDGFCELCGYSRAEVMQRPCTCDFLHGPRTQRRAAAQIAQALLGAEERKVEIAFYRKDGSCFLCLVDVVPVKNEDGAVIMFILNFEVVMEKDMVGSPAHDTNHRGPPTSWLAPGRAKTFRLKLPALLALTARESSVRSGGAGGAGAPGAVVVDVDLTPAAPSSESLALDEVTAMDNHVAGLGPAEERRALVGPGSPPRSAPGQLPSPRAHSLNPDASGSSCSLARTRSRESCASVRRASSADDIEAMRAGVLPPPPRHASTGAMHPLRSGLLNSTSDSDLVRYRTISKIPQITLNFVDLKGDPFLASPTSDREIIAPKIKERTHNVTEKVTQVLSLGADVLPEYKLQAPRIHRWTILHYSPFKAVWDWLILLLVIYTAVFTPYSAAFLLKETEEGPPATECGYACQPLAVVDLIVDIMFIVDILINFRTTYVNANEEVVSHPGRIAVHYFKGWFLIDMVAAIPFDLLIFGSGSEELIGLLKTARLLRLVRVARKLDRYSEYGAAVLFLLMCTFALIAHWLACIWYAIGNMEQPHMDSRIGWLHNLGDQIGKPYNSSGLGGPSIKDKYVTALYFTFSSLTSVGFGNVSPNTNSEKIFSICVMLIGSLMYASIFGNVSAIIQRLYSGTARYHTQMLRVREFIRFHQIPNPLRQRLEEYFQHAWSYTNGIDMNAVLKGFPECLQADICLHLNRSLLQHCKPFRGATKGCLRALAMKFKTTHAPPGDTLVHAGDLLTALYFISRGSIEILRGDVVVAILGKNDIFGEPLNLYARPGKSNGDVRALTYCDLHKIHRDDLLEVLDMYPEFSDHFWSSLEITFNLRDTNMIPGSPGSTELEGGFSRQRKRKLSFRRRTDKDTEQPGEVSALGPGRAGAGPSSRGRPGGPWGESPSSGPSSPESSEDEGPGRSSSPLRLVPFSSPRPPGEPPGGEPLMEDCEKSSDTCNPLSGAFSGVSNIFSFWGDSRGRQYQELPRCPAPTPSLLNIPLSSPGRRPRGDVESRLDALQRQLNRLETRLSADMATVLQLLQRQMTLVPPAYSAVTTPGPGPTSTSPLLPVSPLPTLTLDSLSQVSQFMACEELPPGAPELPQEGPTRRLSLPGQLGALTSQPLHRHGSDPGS

[34] = Clearance in Sprague-Dawley rat at 1 mg/kg, iv; format: ADME, organism-based; design: dose 1 mg/kg, route intravenous; conditions: in vivo
[35] = Volume of distribution at steady state in Sprague-Dawley rat at 1 mg/kg, iv; format: ADME, organism-based; design: dose 1 mg/kg, route intravenous; conditions: in vivo, read-out: Vdss
[36] = target: T4, Sphingosine 1-phosphate receptor 4 (Homo sapiens, UniProt O95977); experiment: Agonist activity at human S1P4 expressed in CHO-K1 cells coexpressing Gq/i5 assessed as calcium mobilization-induced bioluminescence change after measured for 90 secs by fluorimetry; format: functional, cell-based
T4 sequence (O95977 whole entry): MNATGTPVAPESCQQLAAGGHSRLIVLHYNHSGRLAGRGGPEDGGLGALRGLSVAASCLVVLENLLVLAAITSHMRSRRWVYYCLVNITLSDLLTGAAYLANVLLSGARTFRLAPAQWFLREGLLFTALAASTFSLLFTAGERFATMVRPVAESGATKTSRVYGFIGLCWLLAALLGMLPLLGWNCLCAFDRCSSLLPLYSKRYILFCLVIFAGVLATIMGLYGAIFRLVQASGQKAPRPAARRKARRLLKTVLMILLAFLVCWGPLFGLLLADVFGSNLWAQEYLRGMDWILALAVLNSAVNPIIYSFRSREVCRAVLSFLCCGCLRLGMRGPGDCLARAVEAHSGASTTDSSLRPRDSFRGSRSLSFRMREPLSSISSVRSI

[37] = tested on: Rattus norvegicus; experiment: AUC (0 to 48 hrs) in Sprague-Dawley rat at 100 mg/kg, po; format: ADME, organism-based, Plasma; design: time < 48 hr, dose 100 mg/kg, route oral; conditions: in vivo
[38] = tested on: Rattus norvegicus; experiment: Toxicity in Sprague-Dawley rat assessed as mortality at 50 mg/kg, po administered qd for 4 days; format: organism-based; design: dose 50 mg/kg, route oral; conditions: in vivo, 96 h; procedure, shortened: as §6
[39] = tested on: Rattus norvegicus; experiment: Toxicity in Sprague-Dawley rat assessed as mortality at 200 mg/kg, po administered qd for 4 days; format: organism-based; design: dose 200 mg/kg, route oral; conditions: in vivo, 96 h; procedure, shortened: as §6

Q: Which results are given for COc1ccccc1C(=O)NC(=O)Nc1ccc(C(C)C)c(C(F)(F)F)c1?
A: solubility [1]: 6.9 µg/mL (≈ 18.1 µM); Efficacy [2]: 110%; efflux ratio [3]: 1; Papp [4]: 2.1 ×10⁻⁶ cm/s; solubility [5]: < 1 µg/mL; EC50 [6]: 0.014 µM; Activity [7]: -16%; Cp [8]: BLD; microsomal CLint [9]: < 14 µL/min/mg; solubility [10]: < 1 µg/mL

Q: What does the source list for COc1ccccc1C(=O)NC(=S)Nc1ccc(N2CCCCC2)c(Cl)c1?
A: solubility [1]: 27 µg/mL (≈ 66.8 µM); Efficacy [2]: 87%; efflux ratio [3]: 1; Papp [4]: 1.8 ×10⁻⁶ cm/s; solubility [5]: < 1 µg/mL; EC50 [6]: 0.43 µM; microsomal CLint [9]: 29 µL/min/mg; EC50 [11]: > 25 µM; solubility [10]: < 1 µg/mL

Q: For COc1ccncc1C(=O)NC(=O)Nc1ccc(-c2ccccc2)c(C(F)(F)F)c1, which bioavailability [12] is on record?
A: 140%

Q: What about the concentration at 24 h [13] of the same molecule?
A: 17 ng/mL

Q: And the Activity [14]?
A: Toxic

Q: And the Efficacy [15]?
A: 58%

Q: And the IC50 [16]?
A: > 30 µM

Q: What about the fraction unbound [17] of the same molecule?
A: 0.05

Q: And the AUC(0-t) at 48 h [18]?
A: 3400 ng·h/mL

Q: What about the AUC(0-t) at 48 h [19] of the same molecule?
A: 13000 ng·h/mL

Q: And the Efficacy [2]?
A: 96%

Q: And the Activity [20]?
A: Dose-dependent effect

Q: What about the concentration at 24 h [21] of the same molecule?
A: 160 ng/mL

Q: What about the half-life [22] of the same molecule?
A: 19 h

Q: And the Activity [23]?
A: 81%

Q: What about the EC50 [24] of the same molecule?
A: 4.3 µM

Q: What about the Activity [25] of the same molecule?
A: Non-toxic

Q: And the Activity [26]?
A: Toxic

Q: What about the Activity [27] of the same molecule?
A: Non-toxic

Q: What about the activity at 10 µM [28] of the same molecule?
A: 3.7%

Q: What about the EC50 [29] of the same molecule?
A: > 25 µM

Q: And the Activity [30]?
A: Non-toxic

Q: What about the Activity [31] of the same molecule?
A: Toxic

Q: And the Activity [32]?
A: Non-toxic

Q: And the Activity [7]?
A: -67%

Q: And the IC50 [33]?
A: > 10 µM

Q: What about the clearance [34] of the same molecule?
A: 4.17 mL/min/kg

Q: What about the microsomal CLint [9] of the same molecule?
A: < 14 µL/min/mg

Q: What about the Vd [35] of the same molecule?
A: 6.3 L/kg

Q: And the EC50 [36]?
A: > 50 µM

Q: And the EC50 [11]?
A: > 25 µM

Q: What about the AUC [37] of the same molecule?
A: 350000 ng·h/mL

Q: What about the Activity [38] of the same molecule?
A: Non-toxic

Q: What about the Activity [39] of the same molecule?
A: Non-toxic
